Source: PubChem (Broad Institute)
This excerpt belongs to a sample that is enriched for hits.
IDH1 mut inh = inhibitors of IDH1 R132H reductase, primary screen, biochemical, plate reader, single point; diaphorase/resazurin fluorescence, 60 min; inhibition, % at 10 µM; 70,000 compounds, 0.18% hits; AID 624101, 2012; in the data active means inhibition above about 34%; inconclusive means no clear call, values can overlap the other calls; inactive means below about 11%
Target sequence (O75874 whole entry R132H): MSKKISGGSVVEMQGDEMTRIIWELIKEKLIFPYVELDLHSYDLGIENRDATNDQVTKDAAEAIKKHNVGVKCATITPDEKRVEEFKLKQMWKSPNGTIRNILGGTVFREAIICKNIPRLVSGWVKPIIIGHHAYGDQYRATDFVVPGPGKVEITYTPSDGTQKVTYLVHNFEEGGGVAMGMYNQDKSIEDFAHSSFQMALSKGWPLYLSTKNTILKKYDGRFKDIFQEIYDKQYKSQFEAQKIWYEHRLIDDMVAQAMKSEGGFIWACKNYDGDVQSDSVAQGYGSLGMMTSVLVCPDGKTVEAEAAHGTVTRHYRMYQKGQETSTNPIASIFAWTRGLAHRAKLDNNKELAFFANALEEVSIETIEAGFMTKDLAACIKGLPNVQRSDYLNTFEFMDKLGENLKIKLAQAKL
KDM4C inh = inhibitors of GASC-1 (KDM4C) histone demethylase, primary screen, biochemical, single concentration HTS; 96,000 compounds, 0.15% hits; inhibition, % at 12.5 µM; GST-KDM4C 2-372, H3K9me3 peptide, LANCE TR-FRET;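 active means mean replicate inhibition above about 25%, with at least 55% of replicates also reaching it, limit read from the data, passing the limit was not always enough; inconclusive means only one of those two conditions met; inactive means neither condition met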
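Test system – GST-tagged GASC-1 (JMJD2C) catalytic fragment, aa 2-372 · Medium – HEPES buffer, pH 7.5, plus ascorbate · Reagent – H3K9me3 peptide with Fe(II)/2OG · Compound – one test concentration per compound · Timing – 30 min reaction, 60 min detection, RT · Technique – TR-FRET with Eu antibody and ULight streptavidin, EDTA stop · Read-out basis – inhibition from TR-FRET ratio decrease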
T cruzi growth-1 = T. cruzi intracellular proliferation inhibitors, primary screen, cell-based, beta-gal Tulahuen parasites, NIH3T3 host, luminescence. T. cruzi beta-gal in NIH3T3, GalScreen luminescence, 90 h. inhibition, % at 8.34 µM. 77,000 compounds, 5.9% hits. AID 624255, 2012;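 active means mean inhibition above about 93%, with at least 55% of replicates each passing it, limit read from the data, passing the limit was not always enough; inconclusive means only one of those two conditions holds; inactive means neither condition holds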
T cruzi growth-2 = T. cruzi intracellular proliferation inhibitors, confirmation, cell-based, NIH3T3 host, beta-gal parasite, luminescence, cherry-pick. shares compounds with T cruzi growth-1. T. cruzi beta-gal in NIH3T3, GalScreen luminescence, 90 h. inhibition, % at 8.35 µM. 5,600 compounds, 72% hits. AID 651739, 2012;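 active means mean replicate inhibition above about 95% and at least 55% of replicates individually reaching it, limit read from the data; inconclusive means only one of the two criteria is met; inactive means neither criterion is met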
T cruzi growth-3 = inhibitors of intracellular T. cruzi replication, confirmation, NIH3T3 host cells, beta-gal parasites, cherry-pick, set 2. shares compounds with T cruzi growth-1. T. cruzi beta-gal in NIH3T3, GalScreen luminescence, 90 h. inhibition, % at 2.09 µM. 5,600 compounds, 21% hits;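 active means mean inhibition above about 95%, with at least 55% of replicates also reaching it, limit read from the data; inconclusive means meets just one of the two conditions; inactive means meets neither condition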
NIH3T3 tox = cytotoxicity in mouse NIH/3T3 fibroblasts, confirmation, cytotoxicity control for T. cruzi proliferation inhibitor project, cell-based, cherry-pick, single point. cytotoxicity (signal decrease), % at 8.35 µM. 5,600 compounds, 14% hits. AID 651742, 2012. NIH/3T3 viability, CellTiter-Glo ATP luminescence, 90 h. shares compounds with T cruzi growth-1;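 active means mean signal decrease across replicates above about 35% based on untreated-well scatter, with enough replicates individually passing, limit read from the data; inconclusive means no rule stated though some were filed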
3T3 cytotox 2 = NIH/3T3 fibroblast cytotoxicity, confirmation, cytotoxicity control, cell-based, cherry-pick, single point, set 2; shares compounds with T cruzi growth-1; 5,600 compounds, 56% hits; inhibition, % at 24.9 µM; NIH/3T3 viability, CellTiter-Glo ATP luminescence, 90 h;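 active means mean loss of cell viability signal at or above a set limit, and enough replicates individually reaching it; inconclusive means meets only the mean limit or only the replicate share; inactive means meets neither condition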
Large screens that a line does not name were inactive (follow-up assays come after a bar, where shown).

Cc1cccc(CN(C)C[C@@H]2Oc3ncc(-c4cc5ccccc5o4)cc3C(=O)N([C@H](C)CO)C[C@@H]2C)c1	T cruzi growth-1 99 | T cruzi growth-2 106 | T cruzi growth-3 inactive | NIH3T3 tox 44 | 3T3 cytotox 2 104
CCCC(=O)Nc1ccc2c(c1)OC[C@H](C)N(C(=O)c1cccnc1)C[C@@H](C)[C@@H](OC)CN(C)C2=O	none
O=C(c1ccccn1)N1CC[C@@H]2[C@H]1c1cc(-c3ccccc3F)ccc1N[C@@H]2CO	none (no result: IDH1 mut inh)
C[C@H]1CN([C@@H](C)CO)S(=O)(=O)c2ccc(-c3cccc(F)c3)cc2O[C@H]1CN(C)C(=O)Nc1cc(F)ccc1F	T cruzi growth-1 112 | T cruzi growth-2 105 | T cruzi growth-3 102 | NIH3T3 tox 63 | 3T3 cytotox 2 42
CCCNC(=O)N1[C@@H](C#N)[C@@H](c2ccc(C#Cc3cccc(F)c3)cc2)[C@@H]1CO	T cruzi growth-1 100 (no result: IDH1 mut inh) | T cruzi growth-2 103 | T cruzi growth-3 inactive | NIH3T3 tox inactive | 3T3 cytotox 2 50
C[C@H](CO)N1C[C@H](C)[C@H](CN(C)C(=O)NC2CCCCC2)Oc2c(NC(=O)C3CCOCC3)cccc2C1=O	none (no result: IDH1 mut inh)
C[C@@H]1CCCCO[C@@H](CN(C)C(=O)Cc2ccccc2)[C@@H](C)CN([C@H](C)CO)C(=O)c2cc(NC(=O)Nc3ccc(F)cc3)ccc2O1	none (no result: T cruzi growth-1)
N#Cc1ccccc1CSc1ncn[nH]1	none (no result: KDM4C inh, T cruzi growth-1)
C[C@@H]1CN([C@H](C)CO)C(=O)c2cccc(NC(=O)Nc3ccc4c(c3)OCO4)c2O[C@H]1CN(C)Cc1ccc(Cl)c(Cl)c1	T cruzi growth-1 inconclusive (no result: IDH1 mut inh) | T cruzi growth-2 100.5 | T cruzi growth-3 inactive | NIH3T3 tox inactive | 3T3 cytotox 2 24.7
COc1ccccc1-c1ccc([C@H]2[C@H]3CN(C(=O)NC4CCCC4)CCCCN3[C@H]2CO)cc1	none (no result: IDH1 mut inh)
C[C@H]1CN([C@@H](C)CO)C(=O)c2cccc(NC(=O)Nc3cccc4ccccc34)c2O[C@H]1CN(C)C(=O)Nc1ccccc1	T cruzi growth-1 102.0 (no result: IDH1 mut inh) | T cruzi growth-2 inconclusive | T cruzi growth-3 inactive | NIH3T3 tox inactive | 3T3 cytotox 2 inactive
CCOc1ccc2c(c1)SC(CC(=O)Nc1ccccc1[N+](=O)[O-])C(=O)N2 (centres undefined)	none (no result: KDM4C inh, T cruzi growth-1)
O=C(C[C@@H]1C[C@@H]2c3cc(NC(=O)C4CCOCC4)ccc3O[C@@H]2[C@@H](CO)O1)NCc1ccc(Cl)cc1	none
C[C@H]1CN([C@@H](C)CO)C(=O)Cc2cc(NC(=O)Nc3ccccc3)ccc2O[C@H]1CN(C)Cc1ccc(-c2ccccc2)cc1	none
Cc1noc(C)c1NC(=O)Nc1ccc2c(c1)CC(=O)N([C@H](C)CO)C[C@H](C)[C@@H](CN(C)S(=O)(=O)c1ccc(Cl)cc1)O2	none
CC=Cc1ccc2n(c1=O)C[C@H]1[C@H](CO)[C@@H](C(=O)NCc3ccccn3)[C@@H]2N1CCC (mixture of isomers)	T cruzi growth-1 108 (no result: IDH1 mut inh) | T cruzi growth-2 110 | T cruzi growth-3 inactive | NIH3T3 tox inactive | 3T3 cytotox 2 inactive
CCC(=O)N1CC2(C1)CN(Cc1cccc(F)c1)[C@H](CO)c1c2c2ccc(OC)cc2n1C	none (no result: IDH1 mut inh, T cruzi growth-1)
C[C@H](CO)N1C[C@H](C)[C@@H](CN(C)CC2CCCCC2)OCCCC[C@H](C)Oc2ccc(N(C)C)cc2C1=O	T cruzi growth-1 99.0 | T cruzi growth-2 109.8 | T cruzi growth-3 inactive | NIH3T3 tox inactive | 3T3 cytotox 2 inactive
C[C@H]1CCCCO[C@H](CN(C)Cc2ccncc2)[C@@H](C)CN([C@@H](C)CO)C(=O)c2cc(NC(=O)Cc3ccccc3)ccc2O1	none (no result: IDH1 mut inh)
C[C@@H]1CN([C@@H](C)CO)C(=O)c2cc(NC(=O)NC3CCCCC3)ccc2O[C@@H](C)CCCCO[C@@H]1CN(C)Cc1ccc(C(=O)O)cc1	none
COc1ccccc1S(=O)(=O)N[C@H]1CC[C@H](CCNC(=O)C2CCCCC2)O[C@@H]1CO	none
C[C@@H]1CN([C@@H](C)CO)C(=O)c2cc(NS(=O)(=O)c3ccc(F)cc3)ccc2O[C@@H](C)CCCCO[C@H]1CN(C)C(=O)Nc1cccc2ccccc12	T cruzi growth-1 100 | T cruzi growth-2 108 | T cruzi growth-3 inactive | NIH3T3 tox inactive | 3T3 cytotox 2 inactive
C[C@@H]1CCCCO[C@H](CN(C)C(=O)Nc2cccc3ccccc23)[C@H](C)CN([C@H](C)CO)C(=O)c2cc(NS(=O)(=O)c3ccc(F)cc3)ccc2O1	T cruzi growth-1 105 (no result: IDH1 mut inh) | T cruzi growth-2 106 | T cruzi growth-3 inactive | NIH3T3 tox inactive | 3T3 cytotox 2 inactive
CCCC(=O)Nc1ccc2c(c1)C(=O)N(C)[C@@H]1CC[C@H](CC(=O)Nc3cn(C)nc3C)O[C@@H]1CO2	none (no result: IDH1 mut inh)
C[C@@H]1CN([C@H](C)CO)S(=O)(=O)c2ccc(C#CCN(C)C)cc2O[C@H]1CN(C)Cc1ccccc1	T cruzi growth-1 107.5 | T cruzi growth-2 97.5 | T cruzi growth-3 inactive | NIH3T3 tox 44.5 | 3T3 cytotox 2 104.2
CCCNC(=O)N1[C@H](CO)[C@@H](c2ccccc2)[C@@H]1CNC(C)=O	none (no result: IDH1 mut inh)
O=C(C[C@H]1CC[C@@H]2[C@H](COC[C@@H](O)CN2S(=O)(=O)c2ccccc2)O1)Nc1ccc(-c2ccccc2)cc1	none (no result: IDH1 mut inh)
CN(C)CCCNC(=O)C[C@@H]1C=C[C@H](NS(=O)(=O)c2ccccc2)[C@H](CO)O1	none
O=C1c2ccccc2C(=O)N1CCc1nc(-c2ccccn2)no1	none (no result: KDM4C inh, T cruzi growth-1)
C[C@@H]1CN([C@H](C)CO)C(=O)c2cccc(NC(=O)C3CCOCC3)c2O[C@H]1CN(C)Cc1ccc(Oc2ccccc2)cc1	T cruzi growth-1 inconclusive | T cruzi growth-2 102 | T cruzi growth-3 inactive | NIH3T3 tox inactive | 3T3 cytotox 2 inactive
C[C@H]1CN([C@@H](C)CO)C(=O)CCCn2cc(nn2)CO[C@@H]1CN(C)C(=O)C1CC1	none
C[C@@H](O)C#Cc1ccc([C@H]2[C@H]3CN(S(=O)(=O)c4ccccc4)CCCCN3[C@H]2CO)cc1	none (no result: IDH1 mut inh)
C[C@@H]1CN([C@@H](C)CO)C(=O)c2cc(NS(=O)(=O)c3ccc(Cl)cc3)ccc2O[C@H]1CN(C)S(=O)(=O)c1ccc(Cl)cc1	none
